Assay results from PMC12951621 (Toxicology, 2025).

Experiments:
[1] = parameters: species or system human; conditions: index chemical half-life 3.14 years divided by relative renal clearance
[2] = test system: hTERT-RPTEC-OAT1; parameters: species or system human; conditions: 96-well plates, two-compartment model
Procedure, shortened: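 96-well P ratio (medium/cell concentration, two-compartment model, assuming P1 = P2) entered a physiologically based kidney model. CLrenal,free was calculated from renal arterial blood flow (QK), proximal tubule flow (QPT) and P ratio, and predictions were set against literature human in vivo values.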

[3] = test system: hTERT-RPTEC-OAT1; assay: Directional transport, recovery and P ratio, hTERT-RPTEC-OAT1 Transwells; type: in vitro ADME, human; conditions: for Recovery pattern, apical (A→B) versus basolateral (B→A) treatment: 24 h, donor and recipient media and cell lysates
Procedure, shortened: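 hTERT-RPTEC-OAT1 cells seeded on fibronectin-coated (100 μg/mL, 1 h, 37°C) Transwells at 22,050 cells/insert. Cultured 2 days at 37°C, 5% CO2; inserts under 65 Ω×cm2 TEER excluded. Test compound (PFAS 5 μM final) added apically (A→B) or basolaterally (B→A), fresh medium opposite. Both chambers sampled at 4 and 24 h; cells lysed (M-PER, 10 min, RT) at 24 h. LC-MS/MS after acetonitrile precipitation with internal standards. Three-compartment Bayesian MCMC fit gave P1–P4; P ratio = P2P4/P1P3; n ≥ 4.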

[4] = test system: hTERT-RPTEC-OAT1; type: in vitro ADME, human; conditions: 96-well plates; for Accumulation in cells versus medium: 24 h, cell lysates and media, OAT1-overexpressing cells
Procedure, shortened: (§1)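 Cells seeded uncoated at 32,000 per well in 96-well plates, grown 6 days at 37°C, 5% CO2, medium changed every 48 h. Exposed to test compound in 150 μL medium (PFAS 5 μM final). Medium sampled at 4 and 24 h; cells PBS-rinsed and M-PER lysed at 24 h. Acetonitrile precipitation with internal standards, then LC-MS/MS. Two-compartment model, P ratio = medium/cell concentration; n ≥ 3.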

[5] = test system: hTERT-RPTEC-OAT1; assay: LDH release; type: cell-based, human; conditions: 24 hrs exposure, relative to vehicle controls, 96-well plates
Procedure, shortened: (§2)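 LDH activity measured with a biochemical kit in medium sampled after 24 h exposure to test compound. Expressed as % of vehicle-treated cultures. Compared by one-way ANOVA with Dunnett's post hoc test (p < 0.05). Replicates: n ≥ 3 in 96-well plates, n ≥ 4 in Transwells.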

[6] = test system: hTERT-RPTEC; assay: LDH release; type: cell-based, human; conditions: 24 hrs exposure, relative to vehicle controls, 96-well plates
Procedure, shortened: as §2

[7] = test system: hTERT-RPTEC-OAT1; assay: TEER barrier integrity, hTERT-RPTEC-OAT1 Transwells; type: cell-based, human; conditions: 24 hrs post-treatment
Procedure, shortened: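 Resistance read with an epithelial voltohmmeter and Ag/AgCl probes after treatment. Blank-membrane resistance subtracted, then multiplied by 0.143 cm2 growth area; reported as Ω×cm2. Pre-treatment cultures under 65 Ω×cm2 excluded; n ≥ 4.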

[8] = test system: hTERT-RPTEC-OAT1; assay: LDH release; type: cell-based, human; conditions: 24 hrs exposure, relative to vehicle controls, Transwells
Procedure, shortened: as §2

[9] = test system: hTERT-RPTEC; assay: Uptake / intracellular accumulation and P ratio, hTERT-RPTEC in 96-well plates; type: in vitro ADME, human; conditions: 24 h, cell lysates and media
Procedure, shortened: as §1

[10] = applied from the basolateral side (B→A)

SMILES: O=S(=O)(O)C(F)(F)C(F)(F)C(F)(F)C(F)(F)F [PFBS, Perfluorobutanesulfonic acid]
- Predicted human half-life [1]: Days/Months

SMILES: O=C(O)C(F)(F)C(F)(F)C(F)(F)C(F)(F)C(F)(F)F [PFHxA, Perfluorohexanoic acid]
- Predicted human half-life [1]: Days/Months

SMILES: C[C@H](Cn1cnc2c(N)ncnc21)OCP(=O)(O)O [Tenofovir, Tenofovir (TFV), reference compound]
- Predicted renal clearance, OAT1-overexpressing cells versus parental cells [2]: significantly lower
- Intracellular association ([3]; ratios of measured concentrations): higher intracellular association
- P ratio, OAT1-overexpressing cells versus parental cells [4]: roughly 100 fold lower
- Accumulation in cells versus medium [4]: enhanced accumulation in the OAT1-overexpressing cells

SMILES: O=C(O)C(F)(F)C(F)(F)C(F)(F)C(F)(F)C(F)(F)C(F)(F)C(F)(F)F [PFOA, Perfluorooctanoic acid]
- LDH release [5]: small but significant increase in LDH release

SMILES: CCCCCCCC[N+](CCCCCCCC)(CCCCCCCC)CCCCCCCC.[Br-] [TAB, tetraoctyl ammonium bromide, reference compound]
- LDH release [6]: significant LDH release
- TEER [7]: pronounced reduction in TEER
- LDH release [5]: significant LDH release
- LDH release [8]: significant LDH release

SMILES: O=C(O)C(F)(F)C(F)(F)C(F)(F)C(F)(F)C(F)(F)C(F)(F)C(F)(F)C(F)(F)C(F)(F)F [PFDA, Perfluorodecanoic acid]
- TEER [7, 10]: small but significant decrease in TEER
- Accumulation in cells versus medium [9]: tended to accumulate more in cells
- Recovery pattern, apical (A→B) versus basolateral (B→A) treatment [3]: divergent recovery patterns depending on dosing orientation
- Accumulation in cells versus medium [4]: tended to accumulate more in cells

SMILES: O=S(=O)(O)CCC(F)(F)C(F)(F)C(F)(F)C(F)(F)C(F)(F)C(F)(F)C(F)(F)C(F)(F)F [8:2 FTS, 8:2 Fluorotelomer sulfonic acid]
- Accumulation in cells versus medium [9]: tended to accumulate more in cells
- Recovery pattern, apical (A→B) versus basolateral (B→A) treatment [3]: divergent recovery patterns depending on dosing orientation
- Accumulation in cells versus medium [4]: tended to accumulate more in cells

SMILES: O=C(O)C(F)(F)C(F)(F)C(F)(F)C(F)(F)C(F)(F)C(F)(F)C(F)(F)C(F)(F)C(F)(F)C(F)(F)F [PFUnDA, Perfluoroundecanoic acid]
- TEER [7, 10]: small but significant decrease in TEER
- Accumulation in cells versus medium [9]: tended to accumulate more in cells
- Recovery pattern, apical (A→B) versus basolateral (B→A) treatment [3]: divergent recovery patterns depending on dosing orientation
- Accumulation in cells versus medium [4]: tended to accumulate more in cells

SMILES: O=S(=O)(O)C(F)(F)C(F)(F)C(F)(F)C(F)(F)C(F)(F)C(F)(F)C(F)(F)C(F)(F)F [PFOS, Perfluorooctanesulfonic acid]
- Recovery pattern, apical (A→B) versus basolateral (B→A) treatment [3]: divergent recovery patterns depending on dosing orientation
